Experimental data pooled from the literature.
Lines come from different studies, so protocols differ. pEC50: −log10 of the molar value.
Observed: cell growth or viability

| SMILES | cell line | test | setting | quantity | result |
| --- | --- | --- | --- | --- | --- |
| CCOC(=O)c1cc(-c2ccc(OCC)cc2)oc1-c1ccc(Cl)cc1 | U2OS | MTT | 48 h | pEC50 | 3.72 |
| N#CSCc1cc(=O)oc2cc(O)ccc12 | HeLa | SRB | – | GI50 | 3.7 µM |
| Cc1nc(NC(=O)N2CCC[C@H]2C(N)=O)sc1-c1ccnc(C(C)(C)C(F)(F)F)c1 | Detroit 562 | ATP luminescence | 5 days | pEC50 | 4.53 |
| N#CSCCCCOc1ccc2c(-c3ccccc3)cc(=O)oc2c1 | HeLa | SRB | – | GI50 | 25 µM |
| Cc1nc(Nc2ncc(C(=O)Nc3c(C)cccc3Cl)s2)cc(N2CC[C@H](O)C2)n1 | SU-DHL-6 | ATP luminescence | 10 µM, 72 h | inhibition | 97% |
| C=C(NC(=O)C(=C)NC(=O)c1csc(C2=N[C@@H]3c4csc(n4)[C@H]4NC(=O)c5csc(n5)[C@H]([C@](C)(O)[C@@H](C)O)NC(=O)[C@H]5CSC(=N5)/C(=C/C)NC(=O)[C@H]([C@@H](C)O)NC(=O)c5csc(n5)[C@]3(CC2)NC(=O)[C@H](C)NC(=O)C(=C)NC(=O)[C@H](C)NC(=O)[C@H]([C@@H](C)CC)N[C@@H]2C=Cc3c([C@H](C)O)cc(nc3[C@H]2O)C(=O)O[C@@H]4C)n1)C(N)=O | NCI-H1792 | – | – | pEC50 | 5.49 |
| CCOc1ccc(-c2cc(C(=O)O)c(-c3ccc(Cl)cc3)o2)cc1 | SK-MEL-2 | MTT | 48 h | pEC50 | 4.14 |
| CCC(=CCc1c(O)cc2c(c1O)C(=O)CC(c1ccc(O)cc1)O2)CC (stereo in doubt) | HeLa | MTT | 0.781 µM, 48 h | inhibition | 0.607% |
| CCOc1ccc(C(=O)CC(SCc2ccc(Cl)cc2)C(=O)OC)cc1 (centres unmarked) | SK-MEL-2 | MTT | 48 h | pEC50 | 4.64 |
| CCC(=CCc1c(O)cc2c(c1O)C(=O)C[C@H](c1ccccc1O)O2)CC | HeLa | MTT | 120 µM, 48 h | inhibition | 81.5% |
| Cc1c(Cl)c(=O)oc2cc(OCCCCSC#N)ccc12 | HeLa | SRB | – | GI50 | 6.2 µM |
